High-throughput results from PubChem.
Sampled rows, rich in hits. Any-hit rate of the full collection: about 3%.
SENP8 block-1 = blocks the human protease SENP8; Q96LD8; purified SENP8, Z-RLRGG-aminoluciferin cleavage, luminescence; inhibition, % at 10 µM; 330,000 tested, 1.2% active; in the data active = inhibition above about 50%
Apaf1 inhib = inhibitors of human Apaf-1 apoptosome. O14727. reconstituted apoptosome caspase-3 activity, DEVD-Rh110 fluorescence. AID 489030. 330,000 tested, 0.71% active. inhibition, % at 20 µM; active = inhibition of at least 40% at 20 µM;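 note: plate controls were DMSO wells for no effect and DEVD-CHO caspase inhibitor wells for full effect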
Target sequence (O14727 whole entry, looked up): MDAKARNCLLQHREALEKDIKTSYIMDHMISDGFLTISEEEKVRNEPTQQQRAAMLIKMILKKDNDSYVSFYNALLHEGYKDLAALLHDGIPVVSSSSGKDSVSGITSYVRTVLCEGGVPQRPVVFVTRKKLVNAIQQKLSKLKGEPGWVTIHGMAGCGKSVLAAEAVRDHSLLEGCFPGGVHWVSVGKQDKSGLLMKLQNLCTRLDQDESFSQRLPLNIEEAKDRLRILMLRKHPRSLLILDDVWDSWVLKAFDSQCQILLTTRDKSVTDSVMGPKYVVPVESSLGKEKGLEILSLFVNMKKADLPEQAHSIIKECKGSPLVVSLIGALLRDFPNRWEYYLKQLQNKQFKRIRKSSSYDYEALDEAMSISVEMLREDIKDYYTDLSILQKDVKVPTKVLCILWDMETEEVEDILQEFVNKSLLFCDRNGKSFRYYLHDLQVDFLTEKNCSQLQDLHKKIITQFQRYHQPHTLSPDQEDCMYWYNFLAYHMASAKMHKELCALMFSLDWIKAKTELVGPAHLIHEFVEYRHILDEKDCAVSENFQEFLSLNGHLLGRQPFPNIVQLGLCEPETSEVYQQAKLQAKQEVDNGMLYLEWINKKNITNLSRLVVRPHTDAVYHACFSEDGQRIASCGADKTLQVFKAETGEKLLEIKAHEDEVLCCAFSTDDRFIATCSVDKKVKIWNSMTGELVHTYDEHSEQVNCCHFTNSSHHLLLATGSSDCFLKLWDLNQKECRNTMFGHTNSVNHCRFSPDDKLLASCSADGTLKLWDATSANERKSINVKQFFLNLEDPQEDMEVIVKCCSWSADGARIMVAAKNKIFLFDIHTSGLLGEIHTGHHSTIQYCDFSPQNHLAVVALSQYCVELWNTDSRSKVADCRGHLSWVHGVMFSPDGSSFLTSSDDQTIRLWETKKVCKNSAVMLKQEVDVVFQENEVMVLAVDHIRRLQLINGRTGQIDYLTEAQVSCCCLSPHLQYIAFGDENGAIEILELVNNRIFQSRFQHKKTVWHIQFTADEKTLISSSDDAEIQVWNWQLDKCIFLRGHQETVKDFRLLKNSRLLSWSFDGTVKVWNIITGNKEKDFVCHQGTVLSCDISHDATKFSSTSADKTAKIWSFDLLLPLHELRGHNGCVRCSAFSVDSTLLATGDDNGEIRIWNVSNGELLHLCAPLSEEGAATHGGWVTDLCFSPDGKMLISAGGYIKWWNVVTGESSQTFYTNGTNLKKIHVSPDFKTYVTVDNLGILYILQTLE
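System: reconstituted apoptosome with Apaf-1, cytochrome c, caspase-9, procaspase-3, dATP; Signal: Rh110 fluorescence intensity; Schedule: 30 min compound preincubation, 50 min activation, room temperature; Reagent: cytochrome c trigger plus (Z-DEVD)2-Rh110 caspase-3 substrate.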
UBC13 inh = blocks human UBC13 polyubiquitin chain formation; 330,000 tested, 0.47% active; inhibition, % at 20 µM; AID 485273; P61088; TR-FRET; in the data active = inhibition above about 45%, passing the limit was not always enough
SENP7 inh = inhibitors of human SENP7 protease | recombinant SENP7, Z-RLRGG-aminoluciferin luminescence, 40 min | 330,000 tested, 1.5% active | inhibition, % at 5 µM;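 active = inhibition above about 50% at the single test dose, limit read from the data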;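 note: plate controls were DMSO with enzyme for no effect and no enzyme buffer wells for full effect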
SENP8 block-2 = blocks human SENP8 cleavage of Nedd8 substrate. inhibition, % at 20 µM. recombinant SENP8, Nedd8 substrate fluorescence. 360,000 tested, 0.64% active. AID 602440; in the data active = inhibition mostly above about 40%, no sharp cut-off; inactive = mostly below about 27%
SENP6 inh = inhibitors of human SENP6 protease. 330,000 tested, 1.8% active. inhibition, % at 10 µM. Recombinant SENP6 catalytic domain, aminoluciferin luminescence;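 active = inhibition above about 50% at the single tested dose, limit read from the data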;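 note: plate controls were DMSO wells with enzyme for no effect and DMSO wells lacking enzyme for full effect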
SENP8 conf = confirmation of human SENP8 protease inhibitors; AID 488912; 6,200 tested, 40% active; Recombinant SENP8, Z-RLRGG-aminoluciferin luminescence, 60 min; shares compounds with SENP7 inh; inhibition, % at 12.5 µM;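 active = mean inhibition across replicates above about 50%, limit read from the data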
SENP6 confirm = human SENP6 inhibition, confirmed; inhibition, % at 12.5 µM; 6,200 tested, 58% active; shares compounds with SENP7 inh; recombinant SENP6, Z-RLRGG-aminoluciferin luminescence; AID 488915
SENP7 confirm = confirmation of human SENP7 protease inhibitors. shares compounds with SENP7 inh. recombinant SENP7, Z-RLRGG-aminoluciferin luminescence, 40 min. inhibition, % at 12.5 µM. 6,200 tested, 69% active. AID 488917
Casp3 select = selectivity test for SENP inhibitors: human caspase-3 inhibition | shares compounds with SENP7 inh | purified caspase-3, Z-DEVD-aminoluciferin luminescence, 60 min | inhibition, % at 12.5 µM | 6,200 tested, 60% active;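 active = mean inhibition above about 50%, limit read from the data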;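 note: plate controls were enzyme with DMSO for no effect and wells without caspase-3 for full effect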
Luc interf = counter-screen for SENP inhibitors: luminescence interference. shares compounds with SENP7 inh. Pre-incubated SENP8/Z-RLRGG-aminoluciferin, luciferase luminescence interference. inhibition, % at 12.5 µM. 6,200 tested, 39% active;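 active = mean inhibition above about 50% when retested at one dose, limit read from the data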;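 note: plate controls were DMSO wells with completed reaction for no effect and substrate without enzyme for full effect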
* hit, by the source's call; i = inactive; x = no result given.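 Rule for the calls, unless noted: active = mean inhibition above about 50% in the one-dose retest (limit read from the data); inactive = the rest.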

SMILES	SENP8 block-1	Apaf1 inhib	UBC13 inh	SENP7 inh	SENP8 block-2	SENP6 inh	SENP8 conf	SENP6 confirm	SENP7 confirm	Casp3 select	Luc interf
Cc1cccc(NC(=O)CNC(=O)CNC(=O)Cc2ccccc2)c1	-8.3	-0.2	0.3	1.7	0.8	-0.5	x	x	x	x	x
CC1=CC(Cc2ccccc2)N(C)C(C(N)=O)C1 (centres undefined)	x	x	x	x	6.3	x	x	x	x	x	x
COc1cccc(-c2cnc(C(O)c3ccc(Cl)c(F)c3)[nH]2)c1 (centres undefined)	x	x	x	x	8.8	x	x	x	x	x	x
CCc1nc2c(OCc3cc(Cl)cc(Cl)c3)cccn2c1N(C=O)Cc1ccccc1	x	x	x	x	-2.5	x	x	x	x	x	x
CC(C)Cc1csc(NC(=O)c2ccc(Br)cc2)c1C(=O)O	87.6*	-0.2	-12.5	-5.3	7.3	93.8*	92.2*	94.0*	92.5*	80.3*	58.4*
COc1ccc(C(=O)/C=C/Nc2cccc(O)c2)cc1	87.9*	5.6	-6.5	85.4*	-159.1	92.9*	95.5*	96.8*	101.5*	91.0*	91.4*
COc1cc(C(=O)NCCN2C(=O)S/C(=C\c3cccs3)C2=O)cc(OC)c1OC	55.6*	6.1	-2.1	64.1*	6.3	11.6	2.4	4.5	8.8	6.0	-0.5
COc1ccc(NC(=O)CSc2nnc3n2CCCCC3)cc1OC	x	x	x	x	7.8	x	x	x	x	x	x
COc1ccc(C(=O)N/N=C/c2cccnc2)cc1	4.6	5.6	-2.7	4.1	14.0	2.9	x	x	x	x	x
CCCc1c(-c2ccc(F)cc2F)ncn1Cc1cccc(-c2ccccc2)c1	x	x	x	x	-0.3	x	x	x	x	x	x
CCC(=O)Nc1cccc2cccnc12	0.2	4.6	-8.3	-11.4	7.9	2.8	x	x	x	x	x
C=CCNC(=S)Nc1ccc2nsnc2c1	18.1	22.7	-7.9	21.0	-4.4	59.7*	11.2	3.9	10.0	5.9	3.3
N#Cc1ccc(Oc2ccc(-c3nc4ccccc4nc3-c3ccccc3)cc2)cc1C#N	-14.1	9.1	0.0	-2.6	-187.3	-24.1	x	x	x	x	x
CC(=O)NC(C)(c1ccccc1)c1nc(-c2cc(F)cc(F)c2)cs1 (centres undefined)	x	x	x	x	17.3	x	x	x	x	x	x
CCN(CC)c1ccc(/C=N/N2C(=O)c3ccccc3C2=O)cc1	33.1	13.7	4.7	45.2	-3.7	62.5*	-5.5	16.4	-5.0	-1.0	-0.8
CCOc1ccc(/C(C)=N\NC(=O)Cc2ccccc2)cc1	7.5	6.8	-4.7	-5.2	29.3	96.3*	-2.0	-10.9	-6.2	-3.7	-8.5
Oc1ccccc1/C=N/Nc1nc2ccccc2o1	68.7*	30.0	-5.2	78.9*	-26.0	82.5*	27.6	61.9*	92.5*	66.2*	31.2
O=C(NCc1ccco1)c1cccc(-c2ccc3nccn3c2)c1	x	x	x	x	-50.7	x	x	x	x	x	x
Cc1ccc2nc(-c3ccc(C#N)cc3)c(Cc3ccccc3C(F)(F)F)n2c1	x	x	x	x	-362.1	x	x	x	x	x	x
COc1ccc2sc3ccccc3c(=O)c2c1	73.9*	-76.7	25.7	81.3*	i	88.0*	46.3	46.7	77.9*	53.3*	27.5
CCCNC(=O)C1(C)CCCN(C(=O)c2cccc(C(F)(F)F)c2)C1 (centres undefined)	x	x	x	x	13.9	x	x	x	x	x	x
O=C(Nc1nc2c(s1)C(=O)CCC2)c1ccccc1	95.1*	-5.1	-1.3	97.0*	-28.8	97.5*	96.7*	97.5*	101.1*	97.2*	95.7*
O=C(NCc1ccccc1)C(c1ccc(C(F)(F)F)cc1)n1c(=O)c(-c2ccco2)nc2ccccc21 (centres undefined)	x	x	x	x	-432.9	x	x	x	x	x	x
COc1cccc(CN2CCN(C(=O)c3oc4c(F)cccc4c3C)CC2=O)c1	7.5	12.2	-8.5	10.3	0.8	86.5*	-19.6	-17.2	-4.9	-8.7	-6.0
CCc1ccc(-c2cc(C)no2)cc1S(=O)(=O)NCc1ccccc1OC	-3.5	17.2	3.2	-11.1	14.8	-2.1	x	x	x	x	x
SMILES	SENP8 block-1	Apaf1 inhib	UBC13 inh	SENP7 inh	SENP8 block-2	SENP6 inh	SENP8 conf	SENP6 confirm	SENP7 confirm	Casp3 select	Luc interf
COc1ccc(/C=C(\C#N)C(=O)c2cccn2C)cc1	69.1*	3.4	-0.2	78.2*	18.3	78.9*	87.3*	87.3*	94.0*	72.4*	82.4*
Cc1occc1C(=O)N/N=C/C(Br)=C\c1ccccc1	90.9*	10.3	-5.1	95.6*	13.6	91.7*	90.7*	94.9*	101.1*	89.7*	60.6*
COc1ccc(C(=O)/C=C/c2ccccc2)c(OC)c1	42.2	-2.9	2.9	37.7	32.9	47.0	x	x	x	x	x
O=C(Nc1scc(-c2ccccc2)c1C(=O)O)c1ccccc1F	68.0*	-0.8	-6.5	15.2	-45.3	74.7*	82.2*	78.7*	90.2*	85.1*	79.8*
Cc1cc(C(=O)Nc2sc3c(c2C#N)CCCCC3)cs1	30.7	0.3	18.3	76.7*	-19.9	57.2*	15.7	38.2	40.3	23.1	16.0
Cc1ccc(O)c(N=Nc2ccccc2)n1	95.4*	-10.2	-60.3	100.4*	8.1	93.1*	94.6*	98.2*	103.0*	96.5*	62.2*
Cc1ccccc1/C(N)=N/OC(=O)c1cccs1	32.6	-10.9	0.8	45.9	5.5	74.1*	55.7*	55.3*	83.9*	80.3*	61.5*
Cc1ccc(NC(=O)COc2ccccc2[N+](=O)[O-])nc1	50.0	11.9	0.8	69.5*	3.7	72.3*	15.2	41.5	81.4*	79.1*	7.1
COC(=O)[C@@]12C[C@@H](CC(=O)N3CCCCC3)C(=O)N(Cc3ccco3)C1=CCC(C)(C)C2	x	x	x	x	14.6	x	x	x	x	x	x
O=C(CC(Nc1ccc(Cl)cc1Cl)C(=O)O)c1ccccc1 (centres undefined)	-2.3	-17.9	18.6	-5.1	26.4	-14.2	x	x	x	x	x
CCOc1ccc(C(=O)NCCc2ccccc2)cc1	51.8*	-6.6	9.3	55.7*	14.0	64.2*	59.3*	59.6*	82.0*	80.3*	33.6
O=C(Cn1ncc(Cl)c(Cl)c1=O)c1ccc2c(c1)OCCO2	40.9	0.9	-4.0	23.4	-2.7	55.5*	14.8	40.4	48.5	20.5	8.8
COc1cc(/C=N/NC(=S)Nc2cccc(C(=O)O)c2)ccc1O	-3.0	1.9	1.0	5.6	-135.8	14.8	x	x	x	x	x
Cc1ccc2c(c1)nnn2C1CCN(CC(=O)N2CCN(c3ccc(F)cc3)CC2)CC1	2.6	-10.4	1.4	63.5*	10.0	-9.0	8.2	6.9	2.2	0.2	4.8
